Measurements: ChEMBL document CHEMBL1158368, “Synthesis of novel 3-(aryl)benzothieno[2,3-c]pyran-1-ones from Sonogashira products and intramolecular cyclization: Antitumoral activity evaluation” (2009)

Experiments:
Assay type in all cases: functional
CNS cell = test: Cytotoxicity against human CNS cells after 48 hrs by SRB assay
How it was run: (§1)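 Cells were seeded at 1.5 × 10⁵ cells/mL (MCF-7 and SF-268) so growth stayed exponential, attached overnight, then were exposed to compound for 48 h at 37 °C in humidified 5% CO₂. Untreated controls received DMSO vehicle at up to 0.25%. Cells were fixed in situ and stained with SRB; the bound dye was solubilized and read at 492 nm. GI₅₀ (50% inhibition of net growth) came from dose–response curves, run in duplicate.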

NCI-H460 = test: Cytotoxicity against human NCI-H460 cells after 48 hrs by SRB assay; details: NCI-H460, 48 h
How it was run: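 NCI-H460 cells were plated at 0.75 × 10⁴ cells/mL to keep growth exponential, left overnight to attach, and treated for 48 h at 37 °C in humidified 5% CO₂, with DMSO vehicle controls at up to 0.25%. Readout was SRB staining of in-situ-fixed cells, with solubilized dye measured at 492 nm. GI₅₀ (50% net growth inhibition) came from dose–response curves in duplicate.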

MCF7 = test: Cytotoxicity against human MCF7 cells after 48 hrs by SRB assay; details: MCF7, 48 h; how it was run: as §1

Row | SMILES | GI50 (CNS cell) [µM] | GI50 (NCI-H460) [µM] | GI50 (MCF7) [µM]
1 | O=c1oc(-c2ccccc2F)cc2c1sc1ccccc12 | 12.4 | 15.5 | 19.4
2 | COC(=O)c1sc2ccccc2c1C#Cc1ccccc1 | 64.7 | 58.9 | 71.6
3 | COc1ccc(-c2oc(=O)c3sc4ccccc4c3c2I)cc1 | > 150 | > 150 | > 150
4 | O=c1oc(-c2ccc(F)cc2)c(I)c2c1sc1ccccc12 | 20.7 | 35.8 | 25.2
5 | O=c1oc(-c2ccc(F)cc2)cc2c1sc1ccccc12 | > 25 | > 25 | > 25
6 | O=c1oc(-c2ccccc2)cc2c1sc1ccccc12 | > 112 | > 112 | > 112
7 | COC(=O)c1sc2ccccc2c1C#Cc1ccccc1F | 25.7 | 30.2 | 40.9
8 | COC(=O)c1sc2cc(OC)ccc2c1C#Cc1ccccc1F | 7.2 | 10.3 | 11.4
9 | COc1ccc2c(c1)sc1c(=O)oc(-c3ccc(F)cc3)cc12 | 28.9 | 118 | 109
10 | COC(=O)c1sc2cc(OC)ccc2c1C#Cc1ccccc1 | 54.9 | 42.3 | 79.6
11 | COc1ccc2c(c1)sc1c(=O)oc(-c3ccc(F)cc3)c(I)c12 | > 150 | > 150 | > 150
12 | COC(=O)c1sc2ccccc2c1C#Cc1ccc(F)cc1 | 76.1 | 56.2 | 60.6
13 | COc1ccc(-c2cc3c(sc4ccccc43)c(=O)o2)cc1 | > 75 | > 75 | > 75
14 | COc1ccc2c(c1)sc1c(=O)oc(-c3ccccc3)cc12 | > 75 | > 75 | > 75
15 | COC(=O)c1sc2ccccc2c1C#Cc1ccc(OC)cc1 | > 150 | 103 | 90.6
16 | COC(=O)c1sc2cc(OC)ccc2c1C#Cc1ccc(F)cc1 | 20.9 | 10.1 | 12.6
17 | COc1ccc2c(c1)sc1c(=O)oc(-c3ccccc3F)c(I)c12 | 11.3 | 10.9 | 11.9
18 | COc1cccc2c1C(=O)c1c(O)c3c(c(O)c1C2=O)C[C@@](O)(C(=O)CO)C[C@@H]3O[C@H]1C[C@H](N)[C@H](O)[C@H](C)O1 [DOXORUBICIN] | 0.094 | 0.094 | 0.0428
